Read-outs that look alike come from different tables or passages of the source. Starred links: 1 amine or outer side, 2 acyl side, 3 side chain; linkers in the order of their positions; H or OH if unused. Non-standard residues stand in square brackets, D forms with d. Residues, ends and D or L forms follow the SMILES beside them. Trp(7-aza) = N[C@@H](Cc1c[nH]c2ncccc12)C(=O)O; X1 = O=C([C@H](Cc1n[nH]c2ncccc12)N[*:1])[*:2]
Legend:
[1] = steady-state absorption and emission spectroscopy, free in solution; type: physicochemical; conditions: for λabs: neutral water; for λem, normal / N(1)-H emission: neutral water (peptides: neutral Tris buffer); for λem, second band (N(2)-H emission) / λem, third band (N(7)-H tautomer emission): neutral water / neutral Tris buffer
Method in brief: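 Absorption recorded on a UV-vis spectrophotometer. Emission recorded on a fluorimeter with wavelength-calibrated excitation and emission response. Peptide concentration was set spectrophotometrically from the extinction coefficient of its single Trp or Trp-analogue residue.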

[2] = time-resolved fluorescence; type: physicochemical
Method in brief: (§1)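 Lifetimes measured by time-correlated single-photon counting, with two sources. One used hydrogen-lamp excitation (about 300 ps resolution). The other used 310 nm third-harmonic excitation from 930 nm femtosecond pulses (82 MHz) with a microchannel-plate detector (about 15 ps resolution). Emission was collected at right angles through a 54.7° polarizer. Decays were fitted to sums of exponentials with the instrument response deconvolved.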

[3] = cited from earlier work
[4] = target: T1, bovine brain calmodulin (CaM) (Bos taurus, UniProt P62157); assay: CaM binding by fluorescence titration; conditions: for increase in CaM binding affinity on replacing Trp: relative to Baa (210±10 pM)
[5] = cited from earlier work; remark: listed apart in the source
CD spectrum = type: physicochemical; conditions: Fig. S2
[6] = target: T1, bovine brain calmodulin (CaM); assay: time-resolved fluorescence; type: binding; conditions: peptide-CaM complex, ±0.03 ns uncertainty
Method in brief: as §1

[7] = target: T1, bovine brain calmodulin (CaM); assay: steady-state emission spectra upon titration with CaM; type: binding; conditions: for λem, N(1)-H emission: bound to CaM, pH 7.5 Tris buffer; for environment around Trp analogue upon binding CaM: deduced from steady-state emission; for λabs: in presence of CaM
Method in brief: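 Peptide at 1 µM in 5 mM Tris-HCl, pH 7.5, 1.0 mM CaCl₂, 25 °C. CaM added stepwise to 6 µM final, with 1 min stirring and 10 min equilibration per step. Full emission spectra recorded on a calibrated fluorimeter, corrected for dilution, each an average of three replicates. Peptide and CaM concentrations were set from Trp and Tyr absorption extinction coefficients.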

[8] = free, neutral water, λmon 320 nm, ±0.03 ns uncertainty
[9] = free, neutral water, λmon 550 nm, ±0.03 ns uncertainty
[10] = free, neutral water, λmon not given, ±0.03 ns uncertainty
[11] = free, neutral water, λmon 380 nm
[12] = free, neutral water, λmon 380 nm, ±0.03 ns uncertainty
[13] = free, neutral water, λmon 540 nm, ±0.03 ns uncertainty

Molecule: c1cnc2[nH]ncc2c1 [2,7-diazaindole]
- λabs [1]: 295 nm
- λem, normal / N(1)-H emission [1]: 335 nm
- λem, second band (N(2)-H emission) [1]: 370 nm
- λem, third band (N(7)-H tautomer emission) [1]: 495 nm
- τ [2, 8]: 0.22 ns
- τ ([2]; free, neutral water, λmon 400 nm, ±0.03 ns uncertainty): 10.10 ns
- τ, decay component [2, 9]: 1.30 ns
- τ, rise component [2, 9]: 0.21 ns

Molecule: c1cnc2[nH]ccc2c1 [7-azaindole]
- λabs [1]: 288 nm
- λem, normal / N(1)-H emission [1]: 386 nm
- τ [2, 10]: 0.91 ns
- lifetime ([3]; in DMSO): 9.3 ns
- lifetime ([3]; in acetonitrile): 5.7 ns

Molecule: N[C@@H](Cc1n[nH]c2ncccc12)C(=O)O [(2,7-aza)Trp, 2,7-diazatryptophan]
- increase in CaM binding affinity on replacing Trp [4]: 4.7 times
- N(7)-H tautomer emission ([5]; water rich environments): 500 nm
- λabs [1]: 300 nm
- λem, normal / N(1)-H emission [1]: 340 nm
- λem, second band (N(2)-H emission) [1]: 380 nm
- λem, third band (N(7)-H tautomer emission) [1]: 500 nm
- τ [2, 8]: 0.26 ns
- percentage of τ component 1 [2, 11]: 12%
- percentage of τ component 2 [2, 11]: 88%
- τ, component 1 [2, 12]: 0.27 ns
- τ, component 2 [2, 12]: 10.07 ns
- τ, decay component [2, 13]: 0.58 ns
- τ, rise component [2, 13]: 0.26 ns

Molecule: CC(=O)N[C@@H](CC(C)C)C(=O)N[C@@H](CCCCN)C(=O)N[C@@H](Cc1n[nH]c2ncccc12)C(=O)N[C@@H](CCCCN)C(=O)N[C@@H](CCCCN)C(=O)N[C@@H](CC(C)C)C(=O)N[C@@H](CC(C)C)C(=O)N[C@@H](CCCCN)C(=O)N[C@@H](CC(C)C)C(=O)N[C@@H](CC(C)C)C(=O)N[C@@H](CCCCN)C(=O)N[C@@H](CCCCN)C(=O)N[C@@H](CC(C)C)C(=O)N[C@@H](CC(C)C)C(=O)N[C@@H](CCCCN)C(=O)N[C@@H](CC(C)C)C(=O)NCC(N)=O [(2,7-aza)Trp-Baa] (Ac-LK[X1]KKLLKLLKKLLKLG-NH2)
- Kd [4]: 0.045 ± 0.002 nM
- secondary structure by CD (CD spectrum): α-helix structure
- λabs [1]: 300 nm
- λem, normal / N(1)-H emission [1]: 340 nm
- λem, second band (N(2)-H emission) [1]: 380 nm
- λem, third band (N(7)-H tautomer emission) [1]: 500 nm
- τ, N(1)-H emission lifetime ([6]; λmon 330 nm): 1.10 ns
- λem, N(1)-H emission ([7]; 1.0 mM CaCl2): 340 nm
- environment around Trp analogue upon binding CaM [7]: water scant environment
- λabs [7]: 300 nm
- change of N(1)-H emission at 340 nm upon titration with CaM ([7]; pH 7.5 Tris, 1.0 mM CaCl2): increase of the N(1)-H emission
- τ, N(1)-H emission lifetime ([2]; free peptide in water, λmon 330 nm, ±0.03 ns uncertainty): 0.21 ns

Molecule: N[C@@H](Cc1c[nH]c2ncccc12)C(=O)O [(7-aza)Trp, 7-azatryptophan]
- increase in CaM binding affinity on replacing Trp [4]: 1.9 times
- emission maximum ([5]; in tetrahydrofuran): 350 nm
- λabs [1]: 289 nm
- λem, normal / N(1)-H emission [1]: 400 nm
- τ [2, 10]: 0.65 ns

Molecule: CC(=O)N[C@@H](CC(C)C)C(=O)N[C@@H](CCCCN)C(=O)N[C@@H](Cc1c[nH]c2ncccc12)C(=O)N[C@@H](CCCCN)C(=O)N[C@@H](CCCCN)C(=O)N[C@@H](CC(C)C)C(=O)N[C@@H](CC(C)C)C(=O)N[C@@H](CCCCN)C(=O)N[C@@H](CC(C)C)C(=O)N[C@@H](CC(C)C)C(=O)N[C@@H](CCCCN)C(=O)N[C@@H](CCCCN)C(=O)N[C@@H](CC(C)C)C(=O)N[C@@H](CC(C)C)C(=O)N[C@@H](CCCCN)C(=O)N[C@@H](CC(C)C)C(=O)NCC(N)=O [(7-aza)Trp-Baa] (Ac-LK[Trp(7-aza)]KKLLKLLKKLLKLG-NH2)
- Kd [4]: 0.109 ± 0.005 nM
- secondary structure by CD (CD spectrum): α-helix structure
- λabs [1]: 300 nm
- λem, normal / N(1)-H emission [1]: 400 nm
- τ, normal (N(1)-H) emission lifetime ([6]; λmon 360 nm (text: 358 nm emission)): 7.35 ns
- λem, N(1)-H emission ([7]; 1.0 mM CaCl2): 358 nm
- environment around Trp analogue upon binding CaM [7]: less polar environment
- λabs [7]: 300 nm
- τ, normal (N(1)-H) emission lifetime ([2]; free peptide, neutral Tris buffer, λmon 400 nm, ±0.03 ns uncertainty): 0.65 ns

Molecule: Ac-LKWKKLLKLLKKLLKLG-NH2 [Baa]
- secondary structure by CD (CD spectrum): α-helix structure

— publication PMC5613298 (Biochemistry and Biophysics Reports, 2016)
